# According to ChEMBL document CHEMBL1131139, “Synthesis and antibacterial activity of ketolides (6-O-methyl-3-oxoerythromycin derivatives): a new class of antibacterials highly potent against macrolide-resistant and -susceptible respiratory pathogens” (1998):
# Columns and labels:
# Format in all cases: functional
# Streptococcus pyogenes = assay: In vitro inhibitory activity against Streptococcus pyogenes (02A1UC1)
# How it was run: (§1)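 Two-fold agar dilution on Mueller-Hinton agar (pH 7.4). Inoculum from overnight plate cultures suspended in Mueller-Hinton broth, adjusted to 10^9 CFU/mL, diluted 1:200 and spotted by multipoint inoculator at about 10^4 CFU/spot. Plates incubated 37 °C for 20 h. MIC taken as lowest concentration with no visible growth.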
# Staphylococcus aureus [1] = assay: In vitro inhibitory activity against Staphylococcus aureus (011UC4); how it was run: as §1
# Staphylococcus aureus [2] = assay: In vitro inhibitory activity against Staphylococcus aureus (EryRi 011GO25i); how it was run: as §1
# Staphylococcus aureus [3] = assay: In vitro inhibitory activity against Staphylococcus aureus (EryRc 011CB20); how it was run: as §1
# Streptococcus pneumoniae [4] = assay: In vitro inhibitory activity against Streptococcus pneumoniae (032UC1); how it was run: as §1
# Streptococcus pneumoniae [5] = assay: In vitro inhibitory activity against Streptococcus pneumoniae (EryRi 030SJ5i); how it was run: as §1
# [6] = test system: Staphylococcus epidermidis; assay: In vitro inhibitory activity against Staphylococcus epidermidis (EryRi 012GO11i); how it was run: as §1
# Haemophilus influenzae [7] = assay: In vitro inhibitory activity against Haemophilus influenzae (351HT3); how it was run: as §1
# Streptococcus pneumoniae [8] = assay: In vitro inhibitory activity against Streptococcus pneumoniae (EryRc 030SJ1); how it was run: as §1
# Escherichia coli = assay: In vitro inhibitory activity against Escherichia coli (250 UC5); how it was run: as §1
# Haemophilus influenzae [9] = assay: In vitro inhibitory activity against Haemophilus influenzae (351CB12); how it was run: as §1
SMILES,MIC (Streptococcus pyogenes) [µg/mL],MIC (Staphylococcus aureus [1]) [µg/mL],MIC (Staphylococcus aureus [2]) [µg/mL],MIC (Staphylococcus aureus [3]) [µg/mL],MIC (Streptococcus pneumoniae [4]) [µg/mL],MIC (Streptococcus pneumoniae [5]) [µg/mL],MIC [6] [µg/mL],MIC (Haemophilus influenzae [7]) [µg/mL],MIC (Streptococcus pneumoniae [8]) [µg/mL],MIC (Escherichia coli) [µg/mL],MIC (Haemophilus influenzae [9]) [µg/mL]
CC[C@H]1OC(=O)[C@H](C)C(=O)[C@H](C)[C@@H](O[C@@H]2O[C@H](C)C[C@H](N(C)C)[C@H]2O)[C@](C)(OC)C[C@@H](C)/C(=N\OC2CCCN(CCCC3CCCCC3)C2)[C@H](C)[C@@H](O)[C@]1(C)O (some centres undefined),0.04,0.15,2.5,40,0.02,0.15,5,5,0.6,40,1.2
CC[C@H]1OC(=O)[C@H](C)C(=O)[C@H](C)[C@@H](O[C@@H]2O[C@H](C)C[C@H](N(C)C)[C@H]2O)[C@](C)(OC)C[C@@H](C)/C(=N\OCCN2CCCCC2)[C@H](C)[C@@H](O)[C@]1(C)O,0.15,0.6,2.5,40,10,40,0.6,40,20,40,20
CC[C@H]1OC(=O)[C@H](C)C(=O)[C@H](C)[C@@H](O[C@@H]2O[C@H](C)C[C@H](N(C)C)[C@H]2O)[C@](C)(OC)C[C@@H](C)/C(=N\OCc2c(C)cc(C)cc2C)[C@H](C)[C@@H](O)[C@]1(C)O,0.3,0.3,0.6,10,0.04,5,0.6,40,5,40,40
CC[C@H]1OC(=O)[C@H](C)C(=O)[C@H](C)[C@@H](O[C@@H]2O[C@H](C)C[C@H](N(C)C)[C@H]2O)[C@](C)(OC)C[C@@H](C)/C(=N\OCc2ccccc2)[C@H](C)[C@@H](O)[C@]1(C)O,0.6,2.5,40,40,0.3,40,40,40,40,40,40
C#CCNCCO/N=C1\[C@H](C)C[C@@](C)(OC)[C@H](O[C@@H]2O[C@H](C)C[C@H](N(C)C)[C@H]2O)[C@@H](C)C(=O)[C@@H](C)C(=O)O[C@H](CC)[C@@](C)(O)[C@H](O)[C@H]1C,0.08,0.3,5,40,2.5,40,0.3,20,5,40,10
CC[C@H]1OC(=O)[C@H](C)C(=O)[C@H](C)[C@@H](O[C@@H]2O[C@H](C)C[C@H](N(C)C)[C@H]2O)[C@](C)(OC)C[C@@H](C)C(=O)[C@H](C)[C@H]2N(CCOCc3ccccc3)C(=O)O[C@]12C,0.02,0.04,0.08,40,0.02,0.3,0.15,1.2,5,40,0.6
CC[C@H]1OC(=O)[C@H](C)[C@@]2(O)O[C@@](C)(C[C@@H](C)/C(=N\OCOCCOC)[C@H](C)[C@@H](O)[C@]1(C)O)[C@H](O[C@@H]1O[C@H](C)C[C@H](N(C)C)[C@H]1O)[C@H]2C,40,40,40,40,40,40,40,40,40,40,40
CC[C@H]1OC(=O)[C@H](C)C(=O)[C@H](C)[C@@H](O[C@@H]2O[C@H](C)C[C@H](N(C)C)[C@H]2O)[C@](C)(OC)C[C@@H](C)C(=O)[C@H](C)[C@H]2N(NCCCc3ccccc3)C(=O)O[C@]12C,0.02,0.08,0.15,40,0.02,0.15,0.15,1.2,5,40,1.2
CC[C@H]1OC(=O)[C@H](C)C(=O)[C@H](C)[C@@H](O[C@@H]2O[C@H](C)C[C@H](N(C)C)[C@H]2O)[C@](C)(OC)C[C@@H](C)C(=O)[C@H](C)[C@H]2N(NCCCc3cccc(Cl)c3)C(=O)O[C@]12C,0.02,0.04,0.08,40,0.02,0.08,0.04,1.2,2.5,40,2.5
CCCCCCCCCCN1CCCC(O/N=C2\[C@H](C)C[C@@](C)(OC)[C@H](O[C@@H]3O[C@H](C)C[C@H](N(C)C)[C@H]3O)[C@@H](C)C(=O)[C@@H](C)C(=O)O[C@H](CC)[C@@](C)(O)[C@H](O)[C@H]2C)C1 (some centres undefined),0.08,0.6,0.6,10,0.08,0.3,0.6,20,1.2,40,5
CC[C@H]1OC(=O)[C@H](C)C(=O)[C@H](C)[C@@H](O[C@@H]2O[C@H](C)C[C@H](N(C)C)[C@H]2O)[C@](C)(OC)C[C@@H](C)/C(=N\OC2CCCN(CCCc3ccccc3)C2)[C@H](C)[C@@H](O)[C@]1(C)O (some centres undefined),0.08,0.3,0.6,40,0.08,0.3,0.6,5,1.2,40,0.6
CC[C@H]1OC(=O)[C@H](C)C(=O)[C@H](C)[C@@H](O[C@@H]2O[C@H](C)C[C@H](N(C)C)[C@H]2O)[C@](C)(OC)C[C@@H](C)/C(=N\OC2CCCN(CCCc3ccc(O)cc3)C2)[C@H](C)[C@@H](O)[C@]1(C)O (some centres undefined),0.04,0.08,0.6,40,0.02,0.15,0.3,5,0.6,40,1.2
CC[C@H]1OC(=O)[C@H](C)C(=O)[C@H](C)[C@@H](O[C@@H]2O[C@H](C)C[C@H](N(C)C)[C@H]2O)[C@](C)(OC)C[C@@H](C)C(=O)[C@@H](C)[C@H]2N(N)C(=O)O[C@]12C,2.5,40,40,40,5,40,40,40,40,40,40
CC[C@H]1OC(=O)[C@H](C)C(=O)[C@H](C)[C@@H](O[C@@H]2O[C@H](C)C[C@H](N(C)C)[C@H]2O)[C@](C)(OC)C[C@@H](C)C(=O)[C@H](C)[C@H]2N(NCCCc3ccnc4ccc(OC)cc34)C(=O)O[C@]12C,0.02,0.04,0.08,40,0.02,0.02,0.08,1.2,0.08,40,2.5
CC[C@H]1OC(=O)[C@H](C)C(=O)[C@H](C)[C@@H](O[C@@H]2O[C@H](C)C[C@H](N(C)C)[C@H]2O)[C@](C)(OC)C[C@@H](C)C(=O)[C@H](C)[C@@H](O)[C@]1(C)O,0.6,0.3,40,40,0.15,40,5,20,40,40,20
CC[C@H]1OC(=O)[C@H](C)[C@@H](O[C@H]2C[C@@](C)(OC)[C@@H](O)[C@H](C)O2)[C@H](C)[C@@H](O[C@@H]2O[C@H](C)C[C@H](N(C)C)[C@H]2O)[C@](C)(OC)C[C@@H](C)C(=O)[C@H](C)[C@H]2N(CCCCc3ccccc3)C(=O)O[C@]12C,0.04,0.3,20,20,0.02,1.2,40,2.5,10,40,2.5
CC[C@H]1OC(=O)[C@H](C)C(=O)[C@H](C)[C@@H](O[C@@H]2O[C@H](C)C[C@H](N(C)C)[C@H]2O)[C@](C)(OC)C[C@@H](C)/C(=N\OCCNCCN2CCCC2)[C@H](C)[C@@H](O)[C@]1(C)O,0.04,0.3,1.2,40,10,1.2,0.6,20,0.6,40,10
CC[C@H]1OC(=O)[C@H](C)C(=O)[C@H](C)[C@@H](O[C@@H]2O[C@H](C)C[C@H](N(C)C)[C@H]2O)[C@](C)(OC)C[C@@H](C)/C(=N/OCOCCOC)[C@H](C)[C@@H](O)[C@]1(C)O,0.15,1.2,2.5,40,0.15,10,1.2,40,40,40,40
CC[C@H]1OC(=O)[C@H](C)C(=O)[C@H](C)[C@@H](O[C@@H]2O[C@H](C)C[C@H](N(C)C)[C@H]2O)[C@](C)(OC)C[C@@H](C)/C(=N\OCCN2CCOCC2)[C@H](C)[C@@H](O)[C@]1(C)O,0.15,1.2,10,40,40,20,2.5,40,5,40,40
